# A selection: hits, their analogues and other compounds. The true share with any hit is near 3.7%.
# SR-BI DiI inh: inhibitors of SR-BI mediated HDL lipid uptake, primary screen, ldlA[mSR-BI] cells, fluorescence, single point | ldlA[mSR-BI] CHO cells, DiI-HDL uptake fluorescence, 3 h | inhibition, % at 12.5 µM | 0.96% of 320,000 active | AID 488896, 2010;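 active means mean replicate inhibition of at least 70% and a set share of replicates each scoring 70 or more; inconclusive means meets just one of the two criteria; inactive means fails both criteria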;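 further: 0% = median of neutral control wells and 100% = median of positive control wells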
# SR-BI uptake up: activators of SR-BI mediated DiI-HDL uptake, primary screen, ldlA[mSR-BI] CHO cells, DiI fluorescence; 3 h; 100 = double the neutral-control signal; activation, % at 12.5 µM; 0.096% of 320,000 active; AID 504775, 2011;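 active means mean replicate activation of at least 60% and every replicate at or above 60%; inconclusive means mean or all-replicate condition met, but not both; inactive means mean below 60% and not all replicates reaching 60%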;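 further: 0% = median plate neutral-control signal and 100% = twice that signal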
#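 Material – SR-BI-overexpressing, LDLR-lacking CHO cells · Medium – BSA-supplemented, HEPES-buffered Ham's F12, pH 7.4 · Doses – single concentration · Times – compound with DiI-HDL co-incubation, 3 h at 37 °C · Measured by – bottom-read fluorescence, 550/595 nm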
# AHR act: AHR activators, primary screen, cell-based, luminescence, luciferase reporter, human. AID 2796, 2010. AHR-responsive luciferase reporter cells. Aryl hydrocarbon receptor (Homo sapiens), P35869. 2.5% of 320,000 active. activation, % at 5 µM; in the data active means activation above about 47%;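 further: 0% = vehicle wells and 100% = reference agonist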
# Target sequence (P35869 whole entry, looked up): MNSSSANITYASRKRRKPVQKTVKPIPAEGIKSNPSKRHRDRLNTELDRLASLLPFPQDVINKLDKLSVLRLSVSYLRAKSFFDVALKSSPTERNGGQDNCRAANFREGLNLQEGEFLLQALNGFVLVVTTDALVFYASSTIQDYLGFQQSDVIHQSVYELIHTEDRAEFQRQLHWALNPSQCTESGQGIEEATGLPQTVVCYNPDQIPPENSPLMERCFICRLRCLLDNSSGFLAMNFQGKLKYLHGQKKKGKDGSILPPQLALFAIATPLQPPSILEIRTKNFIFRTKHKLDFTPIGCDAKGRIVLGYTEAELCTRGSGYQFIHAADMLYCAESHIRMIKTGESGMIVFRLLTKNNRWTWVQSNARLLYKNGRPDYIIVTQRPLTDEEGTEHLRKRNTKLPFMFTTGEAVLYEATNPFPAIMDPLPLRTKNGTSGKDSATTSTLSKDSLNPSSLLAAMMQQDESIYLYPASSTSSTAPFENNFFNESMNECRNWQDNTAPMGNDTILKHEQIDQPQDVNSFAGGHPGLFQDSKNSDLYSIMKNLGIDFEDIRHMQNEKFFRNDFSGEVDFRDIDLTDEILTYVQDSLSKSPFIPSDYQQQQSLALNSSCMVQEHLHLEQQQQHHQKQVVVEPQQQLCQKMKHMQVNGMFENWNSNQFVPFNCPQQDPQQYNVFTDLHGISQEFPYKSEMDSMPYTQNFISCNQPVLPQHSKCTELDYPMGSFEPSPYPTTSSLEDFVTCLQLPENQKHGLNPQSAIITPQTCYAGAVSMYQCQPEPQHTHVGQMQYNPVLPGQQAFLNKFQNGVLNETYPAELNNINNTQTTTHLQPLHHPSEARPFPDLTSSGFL
# FXN GAA850 act: FXN promoter activators, primary screen, cell-based, luciferase luminescence, HEK293 lucGAA850. HEK293 lucGAA850 FXN promoter luciferase reporter, 24 h; percent of 10 µM SAHA response. activation, % at 6 µM. 0.56% of 360,000 active. AID 540364, 2011;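 active means activation above the average of all compounds screened plus 3 SD, cutoff fixed separately per campaign, cut at about 7.5% in these data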;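 further: 0% = DMSO wells and 100% = 10 µM SAHA wells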
# JMJD2C inh: inhibitors of GASC-1 histone demethylase, primary screen, biochemical, fluorescence, DELFIA europium; Lysine-specific demethylase 4C (Homo sapiens), Q9H3R0; GST-JMJD2C(1-420) H3K9me3 demethylation; inhibition, % at 2.35 µM; 0.069% of 330,000 active; AID 2099, 2009;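 active means more than half of a compound's replicate wells show inhibition beyond 50%, single wells judged on their own value; inconclusive means some, but no more than half, of replicates pass 50% inhibition; inactive means no replicate passes 50% inhibition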;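 further: signal counts dimethyl H3K9 product captured on neutravidin plate; 0% = median of DMSO wells and 100% = 0.3 times that DMSO median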
# Active calls of the source: *; u = inconclusive; x = no result given.
SMILES,SR-BI DiI inh,SR-BI uptake up,AHR act,FXN GAA850 act,JMJD2C inh
O=C(N/N=C/c1ccc(-c2ccccc2[N+](=O)[O-])o1)[C@H]1C[C@@H]1c1ccccc1,-3,3,69*,0,15
COCCOc1cc(Nc2nnc(C(F)(F)F)s2)c(Cl)cc1Cl,32,-32,2,-1,-8
Cc1cccc(C2(c3cccc(C)c3)CC2C(=O)Nc2ccc([N+](=O)[O-])cc2O)c1 (stereo not drawn),51,-51,77*,-9,0
Cc1ccc(C(CCN)c2ccco2)cc1 (stereo not drawn),-2,2,4,0,-12
NC(=S)NN=C(c1ccc(F)cc1)C1CC1,90*,-90,x,0,x
CC(=O)Nc1ccc(N=Nc2c(C)[nH]n(C(N)=S)c2=O)cc1,-12,12,5,3,6
COc1cc(NC(=O)Nc2ccc3c(c2)OCO3)cc(OC)c1OC,10,-10,76*,3,-2
Cc1[nH]c2ccccc2c1N=Nc1c(C)n(C)n(-c2ccccc2)c1=O,26,-26,32,-2,-14
Cc1ccc2cccc(OCc3ccc(Br)cc3)c2n1,-4,4,73*,-1,1
c1ccc2c(Nc3ccc(N4CCOCC4)cc3)nc(N3CCOCC3)nc2c1,-10,10,72*,1,-4
CC(=O)c1c(C)[nH]c(C2=NNC(=NCc3ccccc3)SC2)c1C,42,-42,8,1,9
CCn1ncc(/C=N/NC(=O)c2cc(Cl)ccc2OC)c1C,9,-9,76*,2,4
CC(=O)c1c(C)[nH]c(C(=O)Nc2cccc3ccccc23)c1C,11,-11,110*,2,-2
Cc1cc(C(=O)CSc2n[nH]c(N)n2)c(C)n1C1CC1,-20,20,3,0,0
O=[N+]([O-])c1cccc(N/N=C/c2cccc3ccccc23)c1,40,-40,61*,5,-1
Cc1cc(Cl)c2ccc(Cl)cc2n1,-6,6,0,2,6
Cc1cccc(NC(=S)NNc2cccc(Cl)c2)c1,x,x,53*,-3,6
COc1cc(C(=O)Nc2ccc(NC(C)=O)cc2)ccc1OCc1ccccc1,78*,-78,6,2,18
CCOC(=O)C1=C(C)NC(=O)NC1C(C)C (stereo not drawn),-4,4,-2,-1,2
CCCN(CC1CC1)C(=O)COC(=O)c1[nH]c(C)c(C(=O)OCC)c1C,51,-51,4,0,-14
Cc1[nH]n(-c2ccccc2)c(=O)c1N=Nc1cccc(Cl)c1,6,-6,58*,1,7
CC(C)/C=C(/C(=O)c1ccc(Cl)cc1Cl)n1cncn1,-19,19,0,-1,-2
CCOC(=O)c1c(-c2ccccc2)csc1NC(=O)CCN1CCOCC1,20,-20,10,3,7
Cc1ccc(S(=O)(=O)N(C)CC(=O)Nc2cc(C)ccn2)cc1,-8,8,0,3,0
COc1ccccc1-c1sc2cc3c(cc2c1-c1ccc(OCCN2CCOCC2)cc1)OCO3,6,-6,x,1,x
SMILES,SR-BI DiI inh,SR-BI uptake up,AHR act,FXN GAA850 act,JMJD2C inh
O=C(c1cc2cc(F)ccc2[nH]1)N1CCCC(Nc2ccc(F)cc2)C1 (stereo not drawn),-1,1,63*,1,-40
CC(C)CC(=O)NC(=S)Nc1nc(-c2ccccc2)cs1,21,-21,67*,4,20
COC(=O)CCC(=O)Nc1ccc(S(=O)(=O)Nc2cc(OC)nc(OC)n2)cc1,11,-11,74*,1,-3
Cc1ccc(N2C(=O)c3ccccc3C2C(=O)c2ccc(O)cc2O)cc1 (stereo not drawn),10,-10,59*,1,3
O=C1C(SCCO)=C(SCCO)C(=O)c2ccccc21,23,-23,58*,-15,25
CN(Cc1cccs1)C(=O)COc1cccc2c1OC(C)(C)C2,21,-21,0,1,5
O=C(Cc1cccc(NC(=O)C2CCN(C(=O)C3CC3)CC2)c1)Nc1cccc(C(=O)N2CCCC2)c1,-11,11,-1,0,-4
C/C(=N/NS(C)(=O)=O)c1ccc2ccccc2c1,-29,29,2,0,-8
NNC(=O)c1nn(-c2ccc(Cl)cc2)ccc1=O,-33,33,4,-2,55*
c1ccc2c(c1)[nH]c1c(N3CCSCC3)ncnc12,-26,26,42,1,x
Cc1[nH]n(-c2ccccc2)c(=O)c1C(=O)c1ccccc1,-20,20,2,1,9
CC1(C)Oc2ccc(NC(=O)c3ccco3)cc2O1,-13,13,16,4,-1
CCc1ccc(C(=O)COC(=O)c2cc([N+](=O)[O-])ccc2N2CCOCC2)cc1,81*,-81,1,-5,0
Cc1c(C)c(C)c(CO/N=C/c2cccs2)c(C)c1C,12,-12,2,-1,3
CCOC(=O)N1CCC(N2C(=O)c3ccc(C(=O)Nc4ccc(F)cc4F)cc3C2=O)CC1,78*,-78,-1,2,3
CCOC(=O)C1=C(c2ccccc2)NC(=S)NC1C (stereo not drawn),72*,-72,-8,2,-7
Cc1ccc(NC(=O)CSc2nnc(-c3cccs3)o2)cc1S(=O)(=O)N(C)C,x,x,56*,x,1
O=C(CCC1CCCN(C(=O)Cn2cnnn2)C1)NCc1ccc(F)c(F)c1 (stereo not drawn),3,-3,1,-1,-15
CCN(CC)c1ccc(/C=N/NC(=O)c2nnn(-c3nonc3N)c2C(C)C)c(O)c1,133*,-133,5,-10,31
CCN(CC)C(=O)CSc1nnc(-c2ccccn2)n1-c1ccccc1OC,10,-10,1,-1,10
CCOC(=O)c1c(-c2ccc(C)o2)csc1NC(=S)NC(=O)N(C)C,-2,2,57*,1,-2
CC(Sc1nncn1C)C(=O)Nc1ccc(N2CCCCC2)cc1 (stereo not drawn),13,-13,0,1,-13
CCSc1nc(N2CCCCC2)c2c(c1C#N)CCCC2,76*,-76,1,-1,6
Cc1[nH]nc(N)c1N=Nc1ccc(Br)cc1,x,x,68*,x,-1
CN(c1ccccc1)S(=O)(=O)c1cccc(C(=O)N2CCN(c3ccccn3)CC2)c1,-15,15,64*,-1,23
COc1ccc(-c2[nH]c(-c3ccccc3)nc2SCC(=O)NC2CCCC2)cc1,43,-43,38,-3,12
